The term inhibition denotes how much of the control response was suppressed.

Drawing on ChEMBL document CHEMBL1153852, “Steroidal lactones as inhibitors of 17beta-hydroxysteroid dehydrogenase type 5: chemical synthesis, enzyme inhibitory activity, and assessment of estrogenic and androgenic activities” (Eur J Med Chem, 2009), this text covers Activity and inhibition for 2 compounds.

Molecules are shown by their SMILES.

The target in assay [1] is T1, Progesterone receptor (Rattus norvegicus) (UniProt Q63449).
T1 sequence (whole entry): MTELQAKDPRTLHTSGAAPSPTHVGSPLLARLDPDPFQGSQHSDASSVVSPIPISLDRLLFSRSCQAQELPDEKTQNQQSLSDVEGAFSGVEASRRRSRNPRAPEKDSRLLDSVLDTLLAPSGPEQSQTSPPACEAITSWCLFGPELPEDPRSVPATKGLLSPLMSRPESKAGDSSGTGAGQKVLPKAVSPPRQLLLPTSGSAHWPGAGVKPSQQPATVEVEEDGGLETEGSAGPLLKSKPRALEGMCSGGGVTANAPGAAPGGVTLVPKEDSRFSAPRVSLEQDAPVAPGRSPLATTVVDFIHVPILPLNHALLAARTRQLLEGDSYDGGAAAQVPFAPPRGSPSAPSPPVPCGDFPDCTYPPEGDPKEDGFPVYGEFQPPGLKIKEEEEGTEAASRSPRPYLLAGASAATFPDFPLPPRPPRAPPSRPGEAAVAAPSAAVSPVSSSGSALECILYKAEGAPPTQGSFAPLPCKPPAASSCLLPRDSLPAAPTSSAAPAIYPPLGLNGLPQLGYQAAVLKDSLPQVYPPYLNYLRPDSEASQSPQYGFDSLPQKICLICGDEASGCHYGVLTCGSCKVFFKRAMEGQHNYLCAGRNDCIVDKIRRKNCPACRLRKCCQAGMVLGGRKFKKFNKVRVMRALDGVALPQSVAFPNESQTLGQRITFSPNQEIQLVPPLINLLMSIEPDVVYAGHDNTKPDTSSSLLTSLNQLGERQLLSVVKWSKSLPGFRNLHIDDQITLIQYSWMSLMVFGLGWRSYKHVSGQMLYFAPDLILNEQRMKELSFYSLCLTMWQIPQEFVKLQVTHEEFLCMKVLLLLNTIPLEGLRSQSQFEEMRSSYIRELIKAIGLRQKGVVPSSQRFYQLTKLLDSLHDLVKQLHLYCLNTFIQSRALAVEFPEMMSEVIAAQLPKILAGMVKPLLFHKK
Nature of the assay: Binding affinity to rat uterus progesterone receptor at 1 uM.

The target of assay [2] is T2, Glucocorticoid receptor (Rattus norvegicus) (UniProt P06536).
T2 sequence (whole entry): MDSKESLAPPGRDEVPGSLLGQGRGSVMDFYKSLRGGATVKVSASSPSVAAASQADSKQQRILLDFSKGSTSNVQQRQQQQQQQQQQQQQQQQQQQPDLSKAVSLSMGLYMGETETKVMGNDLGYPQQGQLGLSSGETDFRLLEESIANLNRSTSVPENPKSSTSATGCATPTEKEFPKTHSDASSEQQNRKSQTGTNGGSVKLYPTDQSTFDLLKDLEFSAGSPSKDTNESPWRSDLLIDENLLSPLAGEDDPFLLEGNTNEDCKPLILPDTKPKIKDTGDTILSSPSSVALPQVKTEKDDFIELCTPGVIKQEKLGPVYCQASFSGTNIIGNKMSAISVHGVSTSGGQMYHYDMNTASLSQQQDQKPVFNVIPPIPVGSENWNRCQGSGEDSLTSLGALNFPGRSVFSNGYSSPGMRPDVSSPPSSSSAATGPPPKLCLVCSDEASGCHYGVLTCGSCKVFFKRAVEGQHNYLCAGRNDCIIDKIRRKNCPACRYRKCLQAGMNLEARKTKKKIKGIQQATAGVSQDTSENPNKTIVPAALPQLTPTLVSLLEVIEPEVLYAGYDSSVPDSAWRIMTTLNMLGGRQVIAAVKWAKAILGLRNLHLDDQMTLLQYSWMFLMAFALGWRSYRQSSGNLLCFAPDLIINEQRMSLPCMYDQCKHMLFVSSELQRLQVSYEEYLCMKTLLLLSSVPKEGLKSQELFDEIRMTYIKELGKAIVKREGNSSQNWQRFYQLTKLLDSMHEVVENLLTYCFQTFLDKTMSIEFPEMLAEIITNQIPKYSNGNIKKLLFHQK
The experiment in a line: Binding affinity to rat liver glucocorticoid receptor at 1 uM. Put shortly: (§1)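 Rat liver glucocorticoid receptor competitive binding, reported as % binding. Bound and free steroid are separated by dextran-coated charcoal adsorption instead of protamine sulfate precipitation.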

The target of assay [3] is T3, 17-beta-hydroxysteroid dehydrogenase type 3 (Homo sapiens) (UniProt P37058).
T3 sequence (whole entry): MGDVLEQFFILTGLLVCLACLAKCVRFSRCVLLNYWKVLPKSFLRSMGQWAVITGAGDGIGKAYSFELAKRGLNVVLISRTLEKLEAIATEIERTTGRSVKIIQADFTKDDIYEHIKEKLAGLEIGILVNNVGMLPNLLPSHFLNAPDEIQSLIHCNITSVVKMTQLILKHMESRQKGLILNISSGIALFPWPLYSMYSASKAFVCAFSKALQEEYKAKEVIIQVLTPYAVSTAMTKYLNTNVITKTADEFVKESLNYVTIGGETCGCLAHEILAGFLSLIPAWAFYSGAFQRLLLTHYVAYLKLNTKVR
The experiment in a line: Inhibition of human 17beta-HSD3 expressed in HEK293 cells assessed as enzyme-mediated transformation of [14C]-4-androstene-3,17-dione in to [14C]-testosterone at 1 uM. The assay is classed as cell-based.

For assay [4], the target named is T4, Androgen receptor (Rattus norvegicus) (UniProt P15207).
T4 sequence (whole entry): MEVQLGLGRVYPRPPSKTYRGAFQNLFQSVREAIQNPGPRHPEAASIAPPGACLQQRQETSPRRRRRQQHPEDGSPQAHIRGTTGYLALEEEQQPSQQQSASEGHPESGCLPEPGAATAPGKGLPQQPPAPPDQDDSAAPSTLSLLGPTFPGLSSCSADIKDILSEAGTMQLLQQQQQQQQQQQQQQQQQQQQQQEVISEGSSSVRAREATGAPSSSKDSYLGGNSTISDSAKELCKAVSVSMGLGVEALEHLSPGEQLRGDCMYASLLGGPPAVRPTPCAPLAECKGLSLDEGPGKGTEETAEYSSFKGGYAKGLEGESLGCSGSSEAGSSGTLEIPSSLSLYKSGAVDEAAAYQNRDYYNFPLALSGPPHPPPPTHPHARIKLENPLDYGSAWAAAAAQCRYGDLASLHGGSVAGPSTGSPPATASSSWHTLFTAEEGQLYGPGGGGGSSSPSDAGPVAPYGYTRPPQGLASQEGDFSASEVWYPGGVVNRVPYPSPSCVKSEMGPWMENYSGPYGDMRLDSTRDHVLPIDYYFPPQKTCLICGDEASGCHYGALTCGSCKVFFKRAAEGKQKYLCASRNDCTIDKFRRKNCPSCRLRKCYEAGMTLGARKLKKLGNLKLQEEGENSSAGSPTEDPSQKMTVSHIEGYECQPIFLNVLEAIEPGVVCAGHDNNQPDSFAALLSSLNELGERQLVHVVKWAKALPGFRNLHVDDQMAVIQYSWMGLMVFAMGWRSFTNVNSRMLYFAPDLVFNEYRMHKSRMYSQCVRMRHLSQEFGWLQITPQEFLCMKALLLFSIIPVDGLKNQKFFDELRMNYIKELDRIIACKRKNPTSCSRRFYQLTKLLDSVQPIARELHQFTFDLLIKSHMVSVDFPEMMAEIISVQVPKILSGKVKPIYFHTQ
Nature of the assay: Binding affinity to rat ventral prostate androgen receptor at 0.1 uM. To be noted: Prostate gland. It is filed as tissue-based.

Assay [5] deals with T2, Glucocorticoid receptor (Rattus norvegicus). Nature of the assay: Binding affinity to rat liver glucocorticoid receptor at 0.1 uM. In outline: as §1

For the compound `CC1(C)CC[C@@]2(CC[C@H]3[C@@H]4CCc5ccccc5[C@H]4CC[C@@]32C)OC1=O`, the values for the Activity in assay [1] and in assay [2] were 5% and 0%, respectively. Further, the inhibition in assay [3] came out at 64%.
On to `CC1(C)CC[C@@]2(CC[C@H]3[C@@H]4CCc5cc(O)ccc5[C@H]4CC[C@@]32C)OC1=O`, for which the Activity in assay [4] and in assay [5] was 0% throughout.
